Data taken from PubChem BioAssay.
Active and inactive are the calls of the source.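 The calls were made as follows, unless noted: active = inhibition at or above 50% relative to wild type and mutant plate controls; inactive = inhibition below 50%.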

How the values were obtained:
[1] = inhibitors of TNFa-induced NFkB p65 translocation, primary screen, imaging, HUVEC, MLSMR starter and 10KST1 sets (AID 438;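 active = inhibition above 20% together with a positive visual image hit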;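 also: compound added about 3h40 before a 20 min TNFalpha stimulation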;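 as to inhibition: signal is the nuclear over cytoplasmic p65 intensity ratio per well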); conditions: HUVEC TNFa-induced p65 nuclear translocation; cell count: measured here: nuclei count (cytotoxicity indicator), at 2.08 µM; inhibition: at 2 µM, stronger effect = higher value, 0% TNFa-plus-vehicle, 100% no-TNFa wells
[2] = inhibitors of E-selectin induction by TNFa, primary screen, imaging, HUVEC, immunofluorescence, MLSMR starter and 10KST1 sets (AID 487;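 active = visually confirmed hit in the image check and inhibition above 20%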;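 as to inhibition: signal is fraction of cell area covered by stained E-selectin grains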;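 as to nuclei count: 100% = median nuclei count of all wells on the same plate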); conditions: HUVEC TNFalpha-induced E-selectin immunofluorescence imaging, at 2 µM; inhibition: stronger effect = higher value; nuclei count: measured here: cell number, toxicity
[3] = DUSP6 inhibitors restoring Erk phosphorylation by chemical complementation, primary imaging in DUSP6-transfected HeLa (AID 609;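 active = compounds giving at least 50% inhibition in the cell-based MKP-3 phosphatase rescue imaging test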;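 as to inhibition: phospho-Erk level distribution per well compared with pooled transfected vehicle control wells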); conditions: HeLa MKP-3 transfected, phospho-Erk imaging KS statistic, at 10 µM, cells stimulated with TPA for 15 min
[4] = target: Dual specificity protein phosphatase 6 (Homo sapiens) (UniProt Q16828); test: as above; conditions: HeLa MKP-3 transfected, phospho-Erk imaging KS statistic; at 10 µM; stronger effect = higher value; cells stimulated with TPA for 15 min
[5] = target: Voltage-gated potassium channel subunit beta-2 (Rattus norvegicus) (UniProt P62483); test: KvBeta enzyme negative modulators, primary screen, biochemical, NADPH fluorescence (AID 622;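 active = fluorescence slope higher than the sample average by over 3 SD, cut at about -0.22 in these data, passing the limit was not always enough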;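 also: slope of raw intensity against log time taken from 70 to 1610 s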); conditions: recombinant KvBeta, 4-cyanobenzaldehyde reduction, at 10 µM, stronger effect = higher value
[6] = target: Voltage-gated potassium channel subunit beta-2 (Rattus norvegicus) (UniProt P62483); test: KvBeta positive modulators, primary screen, biochemical, NADPH fluorescence (AID 623;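 active = NADPH fluorescence slope more negative than the mean of all samples by about 3 SD, 99.7% confidence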;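 also: fluorescence intensity change per second fitted from 20 to 320 s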); conditions: Recombinant KvBeta, NADPH fluorescence decrease slope, 10 min; at 10 µM; stronger effect = lower value
[7] = target: Muscarinic acetylcholine receptor M4 (Homo sapiens) (UniProt P08173); test: compounds altering M4/GIRK thallium flux, either direction, primary screen, M4 allosteric agonist project, cell-based, HEK293 M4/GIRK, BTC-AM (AID 625;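 active = fluorescence slope after compound addition differing from the mean of all tested samples at 99.7% confidence, mostly higher but some lower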;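 also: thallium influx through GIRK channels coupled to M4 in HEK293 cells with BTC-AM dye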); conditions: at 10 µM, actives lie on both sides
Summary of the method: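 System: HEK293 cells with M4 receptor and GIRK channels | Incubation: Cells overnight at 37 °C, BTC-AM loading 1 h, reads 2 min total | Technique: Kinetic BTC-AM fluorescence sampled at 1 Hz, 10 s pre-addition baseline | Measure: Post-addition slope, 15–24 s, of baseline-normalized fluorescence | Control set: Carbachol positive, DMSO negative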

[8] = inhibitors of larval lipid processing in zebrafish, primary screen, whole organism, PED6 fluorescence, gall bladder and intestine (AID 686;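 active = a full or partial loss of lipid-probe fluorescence in the fish gall bladder, intestine or both, judged by eye; inactive = no fluorescence loss, or compound toxic to the fish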;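 also: larvae 5 to 7 days old with five fish per well; signal comes from phospholipase A2 cleavage of quenched PED6 carried via bile; overnight exposure to compound and PED6 before scoring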); conditions: Zebrafish larvae PED6 lipid processing, fluorescence scoring; screened at 20 µM (by protocol)
Summary of the method: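 Test system – live zebrafish larvae aged 5-7 days, whole organism · Buffer or medium – E3 fish medium · Reagent – quenched phospholipase substrate PED6, 100 nM final, ingested by larvae · Doses – 20 µM single dose · Incubation – overnight compound and PED6 incubation · Technique – visual fluorescence microscopy scoring of gall bladder, gut · Read-out basis – visual per-well fluorescence inhibition score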

[9] = inhibitors of Chlamydomonas gravitaxis, primary screen, whole organism, Chlamydomonas reinhardtii, WT vs cilia-less mutant, absorbance, 96-well (AID 463189); conditions: OD600 absorbance, 2 days, at 10 µM, stronger effect = higher value;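 also: 0% = wild type cc124 cells in DMSO and 100% = ciliumless bld1 mutant cells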
[10] = target: Alpha-2C adrenergic receptor (Homo sapiens) (UniProt P18825); test: modulators of alpha2C/GIRK thallium flux, primary screen, cell-based, HEK293 alpha2C/GIRK1/2 (AID 624;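 active = fluorescence slope after compound addition differing from the mean of all screened samples at 99.7% confidence, in either direction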;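 also: slope of fluorescence ratio to pre-addition baseline per second over 15 to 24 s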); conditions: thallium flux BTC fluorescence, at 10 µM, actives lie on both sides
[11] = measured here: cell density z-score
[12] = measured here: nuclear c-Myc green intensity z-score
[13] = measured here: nuclear pErk red intensity z-score, stronger effect = higher value

Chain of Muscarinic acetylcholine receptor M4 (Homo sapiens) (P08173 whole entry, looked up): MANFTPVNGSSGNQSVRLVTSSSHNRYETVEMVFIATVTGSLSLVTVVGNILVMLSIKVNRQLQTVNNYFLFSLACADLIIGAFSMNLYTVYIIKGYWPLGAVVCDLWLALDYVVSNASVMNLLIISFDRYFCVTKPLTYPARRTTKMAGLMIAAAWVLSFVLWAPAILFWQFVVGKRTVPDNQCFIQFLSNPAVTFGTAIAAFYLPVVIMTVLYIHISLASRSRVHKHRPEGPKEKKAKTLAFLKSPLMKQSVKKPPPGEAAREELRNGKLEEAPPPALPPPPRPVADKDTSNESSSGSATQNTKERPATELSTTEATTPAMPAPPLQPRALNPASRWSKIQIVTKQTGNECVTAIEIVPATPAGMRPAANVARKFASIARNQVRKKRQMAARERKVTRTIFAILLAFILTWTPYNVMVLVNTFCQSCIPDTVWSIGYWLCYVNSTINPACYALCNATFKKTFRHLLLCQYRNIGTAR
Chain of Dual specificity protein phosphatase 6 (Homo sapiens) (Q16828 whole entry, looked up): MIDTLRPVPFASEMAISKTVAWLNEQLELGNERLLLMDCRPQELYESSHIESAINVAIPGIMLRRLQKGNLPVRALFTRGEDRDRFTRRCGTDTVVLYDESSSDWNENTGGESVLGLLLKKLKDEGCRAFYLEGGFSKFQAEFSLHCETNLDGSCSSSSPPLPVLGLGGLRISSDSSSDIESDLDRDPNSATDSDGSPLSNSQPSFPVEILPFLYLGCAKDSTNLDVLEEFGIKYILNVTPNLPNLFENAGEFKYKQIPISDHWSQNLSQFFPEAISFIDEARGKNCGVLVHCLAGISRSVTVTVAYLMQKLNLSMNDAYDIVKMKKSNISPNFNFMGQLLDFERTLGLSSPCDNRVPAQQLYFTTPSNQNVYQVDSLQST
Chain of Voltage-gated potassium channel subunit beta-2 (Rattus norvegicus) (P62483 whole entry, looked up): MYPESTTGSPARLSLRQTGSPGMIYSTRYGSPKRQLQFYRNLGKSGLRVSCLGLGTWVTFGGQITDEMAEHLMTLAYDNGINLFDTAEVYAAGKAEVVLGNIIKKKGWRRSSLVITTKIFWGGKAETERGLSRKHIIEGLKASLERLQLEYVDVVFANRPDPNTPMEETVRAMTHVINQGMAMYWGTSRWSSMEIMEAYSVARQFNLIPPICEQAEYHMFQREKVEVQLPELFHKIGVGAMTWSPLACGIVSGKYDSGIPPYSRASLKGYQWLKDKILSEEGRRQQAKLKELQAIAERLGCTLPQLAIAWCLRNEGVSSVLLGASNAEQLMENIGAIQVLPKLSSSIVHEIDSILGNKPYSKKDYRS
Chain of Alpha-2C adrenergic receptor (Homo sapiens) (P18825 whole entry, looked up): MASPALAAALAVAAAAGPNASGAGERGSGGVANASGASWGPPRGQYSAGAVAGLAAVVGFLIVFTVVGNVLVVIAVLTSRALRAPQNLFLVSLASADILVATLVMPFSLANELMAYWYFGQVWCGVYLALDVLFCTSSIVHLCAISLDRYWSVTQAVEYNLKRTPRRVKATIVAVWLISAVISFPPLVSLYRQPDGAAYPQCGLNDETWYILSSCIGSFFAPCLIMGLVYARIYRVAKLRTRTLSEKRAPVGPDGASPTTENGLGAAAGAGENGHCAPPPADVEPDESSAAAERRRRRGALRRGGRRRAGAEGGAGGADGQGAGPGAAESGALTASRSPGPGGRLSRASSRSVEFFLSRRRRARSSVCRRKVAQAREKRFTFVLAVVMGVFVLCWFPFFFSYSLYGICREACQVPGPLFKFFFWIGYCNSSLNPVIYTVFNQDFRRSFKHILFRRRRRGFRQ

SMILES	cell count [1]	inhibition [1]	inhibition [2]	nuclei count [2]	z-score [3, 11]	z-score [3, 12]	z-score [3, 13]	inhibition [4]	fluorescence slope [5]	NADPH fluorescence slope [6]	fluorescence slope [7]	outcome [8]	inhibition [9]	slope [10]
COC(=O)c1[nH]c(C)c(/C(O)=C2\C(=O)C(=O)N(CCN3CCOCC3)C2c2cccnc2)c1C (stereo not given)	605	-1.2% (inactive)	-2.2% (inactive)	163%	-1.96	0.711	-3.8	-3.95% (inactive)	-0.46 (inactive)	-0.000197 (inactive)	0.00521 (inactive)	inactive	5.4% (inactive)	–
CCOC(=O)C1(c2nc(N)cs2)COC(=O)C1 (stereo not given)	529	-7.1% (inactive)	15.9% (inactive)	110%	1.01	1.47	-1.03	16% (inactive)	-0.497 (inactive)	-5e-05 (inactive)	0.00548 (inactive)	inactive	-13.2% (inactive)	–
CC(NC(=O)NC(N)=O)(C(F)(F)F)C(F)(F)F	674	6.8% (inactive)	-84.9% (inactive)	109%	0.562	0.75	0.26	13.9% (inactive)	-0.534 (inactive)	-1.1e-05 (inactive)	0.00493 (inactive)	inactive	21.5% (inactive)	–
COC(=O)CSc1ncnc2c1sc1nc(-c3ccco3)c3c(c12)CC(C)(C)OC3	514	-12.6% (inactive)	-71.6% (inactive)	130%	-0.117	0.288	-0.223	9.91% (inactive)	-0.364 (inactive)	-2e-06 (inactive)	0.00608 (inactive)	inactive	-8.07% (inactive)	–
O=C(O)c1c[nH]c2ccc(S(=O)(=O)N3CCOCC3)cc12	597	-4.4% (inactive)	-208% (inactive)	144%	-0.324	-1.59	0.18	5.42% (inactive)	-0.496 (inactive)	-6.6e-05 (inactive)	0.00433 (inactive)	inactive	8.59% (inactive)	–
COC(=O)C1=C(C)N=C2SC(C)C(=O)N2C1c1ccc(C(=O)OC)cc1 (stereo not given)	746	-2.4% (inactive)	-42.3% (inactive)	164%	0.938	-0.219	-3.03	9.61% (inactive)	-0.448 (inactive)	-4.8e-05 (inactive)	0.00486 (inactive)	inactive	1.12% (inactive)	–
Cc1cc(NC(=O)CSc2nc(-c3cccnc3)ccc2C#N)no1	733	-10.3% (inactive)	-53% (inactive)	171%	0.472	0.655	-0.248	4.25% (inactive)	-0.414 (inactive)	-4.1e-05 (inactive)	0.00502 (inactive)	inactive	44.8% (inactive)	–
CCN1CCc2c(C#N)c(NCc3ccccc3)nc(NCCO)c2C1	534	-12% (inactive)	-113% (inactive)	151%	0.614	-1.73	-1.03	-5.81% (inactive)	-0.398 (inactive)	-3.2e-05 (inactive)	0.00361 (inactive)	inactive	-0.503% (inactive)	–
O=C1CCC(=O)N1CN(Cc1ccco1)CN1C(=O)CCC1=O	512	-4.8% (inactive)	-33.2% (inactive)	158%	2.24	-1.47	0.89	37.7% (inactive)	-0.376 (inactive)	-1.3e-05 (inactive)	0.00674 (inactive)	inactive	13.2% (inactive)	–
CC1CN(C2CCN(C(=O)c3ccccc3)CC2)CC(C)O1 (stereo not given)	391	-25.6% (inactive)	–	174%	1.48	-0.00638	-0.737	-0.159% (inactive)	-0.395 (inactive)	-3.8e-05 (inactive)	–	inactive	4.48% (inactive)	0.00679 (inactive)
c1ccc(CSc2nnc(SCc3ccccn3)s2)nc1	352	-20.9% (inactive)	–	173%	1.06	-1.17	0.36	3.66% (inactive)	-0.405 (inactive)	-5.6e-05 (inactive)	–	inactive	-2.59% (inactive)	0.00665 (inactive)
CCC(C(=O)Nc1ncn[nH]1)(C(F)(F)F)C(F)(F)F	692	5.8% (inactive)	-106% (inactive)	171%	0.655	0.101	-0.238	7.93% (inactive)	-0.479 (inactive)	-4.9e-05 (inactive)	0.0062 (inactive)	inactive	27.8% (inactive)	–
Nc1nonc1C(=O)NCCN=Cc1cc(Cc2ccccc2)cc(Br)c1O	537	-4.9% (inactive)	49.5% (inactive)	156%	-0.875	1.06	0.686	-1.98% (inactive)	-0.41 (inactive)	-6.3e-05 (inactive)	0.00522 (inactive)	inactive	-5.78% (inactive)	–
CCOC(=O)C1/C(=N\O)CC(C)(O)C(C(=O)OCC)C1c1ccc(OC)c(OC)c1 (stereo not given)	573	-0.9% (inactive)	-36% (inactive)	149%	0.422	-0.512	-0.582	1.98% (inactive)	-0.416 (inactive)	-5.9e-05 (inactive)	0.0045 (inactive)	inactive	1.71% (inactive)	–
